This note sets out measurements from ChEMBL document CHEMBL1275331, “Discovery of a novel 5-HT(3) antagonist/5-HT(1A) agonist 3-amino-5,6,7,8-tetrahydro-2-{4-[4-(quinolin-2-yl)piperazin-1-yl]butyl}quinazolin-4(3H)-one (TZB-30878) as an orally bioavailable agent for irritable bowel syndrome” (J Med Chem, 2010).

For orientation: Kp means the ratio of the level in a tissue or fluid to that in plasma or blood.

The source made the active and inactive calls. No cut-off for these calls is given here.

A short description of data set [1]: Drug level in Sprague-Dawley rat blood at 3 mg/kg, po after 2 hrs by HPLC analysis. Also noted: dose 3 mg/kg, route oral. The conditions noted are these: whole blood, read-out: Drug uptake. The data set is classed as ADME, organism-based. In a few lines:
(§1)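 Total compound concentration was measured in brain and blood at 2, 4 and 8 h after a single oral 3 mg/kg dose. Brain/blood ratio was also derived. Values are mean ± SD of three rats.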

Data set [2] is described as follows: Ratio of drug level in brain to blood in Sprague-Dawley rat at 3 mg/kg, po after 2 hrs. The data set is classed as ADME, organism-based. More on the design: dose 3 mg/kg, route oral. The procedure, abridged:
(§2)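 Rats dosed 3 mg/kg orally; total compound levels measured in brain and blood at 2, 4 and 8 h, brain/blood ratio derived. Mean ± SD of three rats.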

Data set [3] in a line: Drug level in Sprague-Dawley rat blood at 3 mg/kg, po after 4 hrs by HPLC analysis. The data set is classed as ADME, organism-based. Also noted: dose 3 mg/kg, route oral. The conditions noted are these: whole blood, read-out: Drug uptake. In a few lines: as §1
Data set [4] is described as follows: Ratio of drug level in brain to blood in Sprague-Dawley rat at 3 mg/kg, po after 4 hrs. Type of data set: ADME, organism-based. Also noted: dose 3 mg/kg, route oral. The procedure, abridged: as §2
The nature of data set [5]: Drug level in Sprague-Dawley rat brain at 3 mg/kg, po after 8 hrs by HPLC analysis. Type of data set: ADME, organism-based. More on the design: dose 3 mg/kg, route oral. The conditions noted are these: read-out: Drug uptake. In a few lines: as §1
A short description of data set [6]: Ratio of drug level in brain to blood in Sprague-Dawley rat at 3 mg/kg, po after 8 hrs. The data set is classed as ADME, organism-based. More on the design: dose 3 mg/kg, route oral. The procedure, abridged:
as §2

For data set [7], the system named is Rattus norvegicus. Kind of data set: Induction of 5HT1A receptor-mediated behavioral activity in rat assessed as appearance of flat body posture at 10 mg/kg, iv after 30 mins. Type of data set: functional, organism-based. Also noted: dose 10 mg/kg. The procedure, abridged:
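Rats were conditioned to test procedures over 2 weeks and acclimated to the test cage for 1 h. Vehicle was saline containing diluted HCl. Lower lip retraction and flat body posture were scored on a 0–3 scale at 5, 10, 20 and 30 min after dosing.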

Data set [8] addresses D(2) dopamine receptor (Homo sapiens, UniProt P14416). Description: Inhibition of human dopamine D2 receptor.
The target of data set [9] is 5-hydroxytryptamine receptor 2A (Rattus norvegicus, UniProt P14842). Description: Inhibition of rat 5HT2 receptor.
In data set [10] the target is 5-hydroxytryptamine receptor 4 (Cavia porcellus, UniProt O70528). Description: Inhibition of guinea pig 5HT4 receptor.
Data set [11] relates to Rattus norvegicus. Kind of data set: Reduction in wrap restraint stress-induced defecation in WAY-100635-treated rat diarrhea-predominant irritable bowel syndrome model at 0.3 to 3 mg/kg, ip administered 20 mins following addition of 5HT1A receptor antagonist WAY-100635. The data set is classed as functional, organism-based. The procedure, abridged: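 Rats received saline (with diluted HCl) or WAY-100635 sc; 20 min later compound or vehicle ip. Five minutes after, lightly anesthetized rats were wrapped for 1 h and feces counted. n = 8 per group, mean (SD); Wilcoxon and nonparametric Dunnett's tests.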

The target of data set [12] is Adenosine receptor A1 (Homo sapiens, UniProt P30542). Kind of data set: Displacement of [3H]DPCPX from human recombinant adenosine A1 receptor. (Loss of bound radioactivity is the signal in a displacement assay; it reports binding, not function.)
The target of data set [13] is Adrenergic receptor alpha-2 (Rattus norvegicus, UniProt P22086+P19328+P22909). Description: Displacement of [3H]RX821002 from rat cerebral cortex alpha2 adrenergic receptor. Type of data set: tissue-based.
Data set [14] has as its target Beta-1 adrenergic receptor (Homo sapiens, UniProt P08588). Description: Displacement of [3H](-)CGP12177 from human recombinant beta-1 adrenergic receptor.
The nature of data set [15]: Displacement of [3H]GABA from rat cerebral cortex GABA(A) receptor. The data set is classed as tissue-based.
Data set [16] addresses Histamine H1 receptor (Homo sapiens, UniProt P35367). Description: Displacement of [3H]pyrilamine from human recombinant histamine H1 receptor.
In data set [17] the target is Muscarinic acetylcholine receptor M1 (Homo sapiens, UniProt P11229). Description: Displacement of [3H]pirenzepine from human recombinant muscarinic M1 receptor.
Data set [18] deals with Neuromedin-K receptor (Homo sapiens, UniProt P29371). Description: Displacement of [3H]SR142801 from human recombinant NK3 receptor.
The target in data set [19] is Neuropeptide Y receptor type 1 (Homo sapiens, UniProt P25929). Kind of data set: Displacement of [125I]peptide YY from NPY1 receptor in human SK-N-MC cells. Type of data set: cell-based.
The target of data set [20] is Neuropeptide Y receptor type 2 (Homo sapiens, UniProt P49146). Kind of data set: Displacement of [125I]peptide YY from NPY2 receptor in human KAN-TS cells. The data set is classed as cell-based.
The target in data set [21] is T1, 5-hydroxytryptamine receptor 1A (Homo sapiens, UniProt P08908).
T1 sequence (P08908 whole entry): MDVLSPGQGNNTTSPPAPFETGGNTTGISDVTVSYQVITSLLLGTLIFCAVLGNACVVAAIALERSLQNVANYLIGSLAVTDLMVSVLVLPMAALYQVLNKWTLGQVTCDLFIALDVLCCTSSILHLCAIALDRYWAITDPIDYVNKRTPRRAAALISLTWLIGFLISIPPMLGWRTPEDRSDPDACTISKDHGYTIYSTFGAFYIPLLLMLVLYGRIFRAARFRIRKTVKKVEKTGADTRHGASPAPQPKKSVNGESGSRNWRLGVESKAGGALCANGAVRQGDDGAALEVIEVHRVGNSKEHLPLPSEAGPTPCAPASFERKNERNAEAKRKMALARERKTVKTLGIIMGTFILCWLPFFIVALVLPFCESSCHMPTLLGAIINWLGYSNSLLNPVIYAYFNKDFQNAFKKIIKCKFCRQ
Description: Displacement of 8-hydroxy-[3H]DPAT from human recombinant 5HT1A receptor.

The target of data set [22] is 5-hydroxytryptamine receptor 1B (Rattus norvegicus, UniProt P28564). Description: Displacement of [125I]CYP from rat cerebral cortex 5HT1B receptor in presence of 30 uM propranolol. Type of data set: tissue-based.
The target of data set [23] is 5-hydroxytryptamine receptor 5A (Homo sapiens, UniProt P47898). Description: Displacement of [3H]LSD from human recombinant 5HT5A receptor.
Data set [24] has as its target T2, 5-hydroxytryptamine receptor 3A (Homo sapiens, UniProt P46098).
T2 sequence (P46098 whole entry): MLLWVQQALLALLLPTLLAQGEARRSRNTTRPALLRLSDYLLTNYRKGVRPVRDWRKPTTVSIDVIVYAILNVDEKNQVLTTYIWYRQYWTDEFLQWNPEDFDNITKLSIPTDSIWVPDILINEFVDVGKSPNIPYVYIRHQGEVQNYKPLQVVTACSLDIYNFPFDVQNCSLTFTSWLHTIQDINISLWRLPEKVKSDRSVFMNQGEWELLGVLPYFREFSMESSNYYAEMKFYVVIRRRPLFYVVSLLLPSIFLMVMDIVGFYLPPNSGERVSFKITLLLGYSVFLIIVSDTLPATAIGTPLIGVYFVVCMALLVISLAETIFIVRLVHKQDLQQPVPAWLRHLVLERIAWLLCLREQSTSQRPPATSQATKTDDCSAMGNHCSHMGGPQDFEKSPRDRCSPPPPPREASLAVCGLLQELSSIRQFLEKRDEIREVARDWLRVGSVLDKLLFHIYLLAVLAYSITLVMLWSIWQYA
Kind of data set: Displacement of [3H]BRL-43694 from human recombinant 5HT3 receptor.

Sequence of 5-hydroxytryptamine receptor 4 (O70528 whole entry): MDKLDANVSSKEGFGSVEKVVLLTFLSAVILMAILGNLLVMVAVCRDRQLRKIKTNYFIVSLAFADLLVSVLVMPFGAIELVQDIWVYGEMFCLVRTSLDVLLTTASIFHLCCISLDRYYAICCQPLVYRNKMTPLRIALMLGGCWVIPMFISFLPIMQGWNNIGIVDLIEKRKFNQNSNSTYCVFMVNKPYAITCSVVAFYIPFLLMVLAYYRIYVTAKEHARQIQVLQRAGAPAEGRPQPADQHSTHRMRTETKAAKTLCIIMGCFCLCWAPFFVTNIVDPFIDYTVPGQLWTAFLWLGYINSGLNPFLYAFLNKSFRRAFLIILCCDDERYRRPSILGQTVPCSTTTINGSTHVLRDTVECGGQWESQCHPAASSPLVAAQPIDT
Sequence of Muscarinic acetylcholine receptor M1 (P11229 whole entry): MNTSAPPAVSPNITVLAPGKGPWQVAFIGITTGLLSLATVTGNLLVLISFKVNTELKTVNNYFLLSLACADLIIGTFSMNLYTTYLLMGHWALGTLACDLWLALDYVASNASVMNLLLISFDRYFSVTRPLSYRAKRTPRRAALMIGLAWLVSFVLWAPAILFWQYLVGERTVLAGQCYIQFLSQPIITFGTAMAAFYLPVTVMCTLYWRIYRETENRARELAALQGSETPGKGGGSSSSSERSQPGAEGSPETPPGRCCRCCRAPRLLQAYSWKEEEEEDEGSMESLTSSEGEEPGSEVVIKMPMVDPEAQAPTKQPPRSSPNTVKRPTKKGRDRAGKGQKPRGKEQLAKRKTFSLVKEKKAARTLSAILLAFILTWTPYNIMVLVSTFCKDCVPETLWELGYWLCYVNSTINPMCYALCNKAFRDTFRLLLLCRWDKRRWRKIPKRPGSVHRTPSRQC
Sequence of Histamine H1 receptor (P35367 whole entry): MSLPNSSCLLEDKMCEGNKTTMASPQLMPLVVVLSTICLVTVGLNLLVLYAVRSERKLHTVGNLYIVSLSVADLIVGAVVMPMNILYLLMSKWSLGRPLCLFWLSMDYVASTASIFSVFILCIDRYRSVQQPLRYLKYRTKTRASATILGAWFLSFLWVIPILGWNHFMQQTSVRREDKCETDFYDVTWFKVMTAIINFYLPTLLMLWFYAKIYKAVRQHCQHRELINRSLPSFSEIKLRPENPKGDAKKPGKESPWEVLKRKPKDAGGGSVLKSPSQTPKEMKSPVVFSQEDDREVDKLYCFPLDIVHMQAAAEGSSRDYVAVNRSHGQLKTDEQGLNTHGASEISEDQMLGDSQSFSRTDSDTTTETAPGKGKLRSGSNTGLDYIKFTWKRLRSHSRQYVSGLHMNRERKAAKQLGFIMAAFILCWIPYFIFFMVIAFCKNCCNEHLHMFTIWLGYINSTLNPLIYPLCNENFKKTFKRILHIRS
Sequence of Adenosine receptor A1 (P30542 whole entry): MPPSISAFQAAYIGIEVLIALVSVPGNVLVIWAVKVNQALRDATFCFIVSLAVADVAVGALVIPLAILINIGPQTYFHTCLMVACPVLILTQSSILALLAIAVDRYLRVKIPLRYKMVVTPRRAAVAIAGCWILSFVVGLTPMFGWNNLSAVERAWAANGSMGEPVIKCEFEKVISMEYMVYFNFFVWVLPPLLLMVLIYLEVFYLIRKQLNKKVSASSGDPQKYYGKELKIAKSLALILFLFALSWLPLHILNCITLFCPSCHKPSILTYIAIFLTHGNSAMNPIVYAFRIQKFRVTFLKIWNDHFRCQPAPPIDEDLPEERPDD
Sequence of Neuropeptide Y receptor type 1 (P25929 whole entry): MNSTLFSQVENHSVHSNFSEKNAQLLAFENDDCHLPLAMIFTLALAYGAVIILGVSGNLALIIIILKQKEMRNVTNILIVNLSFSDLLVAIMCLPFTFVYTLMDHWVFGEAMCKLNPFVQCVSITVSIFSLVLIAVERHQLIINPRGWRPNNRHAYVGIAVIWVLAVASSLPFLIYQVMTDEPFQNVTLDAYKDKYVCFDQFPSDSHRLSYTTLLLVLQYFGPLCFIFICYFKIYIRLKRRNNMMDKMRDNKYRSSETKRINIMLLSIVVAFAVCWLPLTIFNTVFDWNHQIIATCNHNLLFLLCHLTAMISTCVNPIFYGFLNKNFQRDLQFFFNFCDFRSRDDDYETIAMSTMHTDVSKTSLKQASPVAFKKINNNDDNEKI
Sequence of D(2) dopamine receptor (P14416 whole entry): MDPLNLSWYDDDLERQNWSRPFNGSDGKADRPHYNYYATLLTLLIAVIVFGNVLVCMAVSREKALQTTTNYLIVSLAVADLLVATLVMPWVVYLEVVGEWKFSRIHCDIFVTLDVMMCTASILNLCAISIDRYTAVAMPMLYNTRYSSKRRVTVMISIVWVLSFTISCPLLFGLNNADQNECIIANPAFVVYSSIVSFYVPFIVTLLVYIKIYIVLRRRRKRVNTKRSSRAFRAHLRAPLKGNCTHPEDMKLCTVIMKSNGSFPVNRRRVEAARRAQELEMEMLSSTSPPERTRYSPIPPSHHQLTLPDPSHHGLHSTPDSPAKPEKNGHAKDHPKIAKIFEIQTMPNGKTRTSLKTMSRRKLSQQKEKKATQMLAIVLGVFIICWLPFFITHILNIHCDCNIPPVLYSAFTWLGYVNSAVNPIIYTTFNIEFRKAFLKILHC
Sequence of 5-hydroxytryptamine receptor 5A (P47898 whole entry): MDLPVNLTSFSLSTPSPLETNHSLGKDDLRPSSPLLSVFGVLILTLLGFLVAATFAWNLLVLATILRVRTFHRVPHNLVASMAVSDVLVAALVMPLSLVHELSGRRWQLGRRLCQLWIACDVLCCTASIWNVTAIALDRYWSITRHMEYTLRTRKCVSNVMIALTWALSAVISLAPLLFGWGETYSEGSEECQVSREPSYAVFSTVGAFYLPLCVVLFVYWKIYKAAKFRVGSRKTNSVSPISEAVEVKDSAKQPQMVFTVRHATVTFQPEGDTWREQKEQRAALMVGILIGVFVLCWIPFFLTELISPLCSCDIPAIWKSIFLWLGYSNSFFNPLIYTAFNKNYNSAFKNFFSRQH
Sequence of 5-hydroxytryptamine receptor 2A (P14842 whole entry): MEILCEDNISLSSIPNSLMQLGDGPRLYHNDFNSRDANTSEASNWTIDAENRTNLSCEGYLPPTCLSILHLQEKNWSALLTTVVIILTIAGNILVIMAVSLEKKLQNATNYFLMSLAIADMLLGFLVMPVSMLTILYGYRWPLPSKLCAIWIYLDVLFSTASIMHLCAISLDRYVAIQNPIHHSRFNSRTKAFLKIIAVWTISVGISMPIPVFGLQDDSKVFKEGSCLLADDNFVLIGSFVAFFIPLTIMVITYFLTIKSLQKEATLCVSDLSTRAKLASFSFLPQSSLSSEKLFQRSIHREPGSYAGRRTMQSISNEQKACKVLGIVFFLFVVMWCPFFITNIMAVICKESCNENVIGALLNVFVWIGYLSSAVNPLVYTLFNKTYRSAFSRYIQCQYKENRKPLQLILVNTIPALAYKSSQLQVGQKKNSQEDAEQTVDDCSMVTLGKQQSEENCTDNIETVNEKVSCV
Sequence of Neuropeptide Y receptor type 2 (P49146 whole entry): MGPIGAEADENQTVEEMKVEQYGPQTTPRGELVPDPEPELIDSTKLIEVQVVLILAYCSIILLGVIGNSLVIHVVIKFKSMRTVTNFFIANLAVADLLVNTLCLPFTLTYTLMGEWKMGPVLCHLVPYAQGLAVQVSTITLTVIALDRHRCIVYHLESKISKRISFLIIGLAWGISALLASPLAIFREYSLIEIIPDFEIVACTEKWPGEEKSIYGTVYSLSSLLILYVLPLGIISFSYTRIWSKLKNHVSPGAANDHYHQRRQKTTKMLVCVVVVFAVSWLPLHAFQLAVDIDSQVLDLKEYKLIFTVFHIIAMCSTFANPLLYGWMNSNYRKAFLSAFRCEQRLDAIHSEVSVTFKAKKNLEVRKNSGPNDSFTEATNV
Sequence of Beta-1 adrenergic receptor (P08588 whole entry): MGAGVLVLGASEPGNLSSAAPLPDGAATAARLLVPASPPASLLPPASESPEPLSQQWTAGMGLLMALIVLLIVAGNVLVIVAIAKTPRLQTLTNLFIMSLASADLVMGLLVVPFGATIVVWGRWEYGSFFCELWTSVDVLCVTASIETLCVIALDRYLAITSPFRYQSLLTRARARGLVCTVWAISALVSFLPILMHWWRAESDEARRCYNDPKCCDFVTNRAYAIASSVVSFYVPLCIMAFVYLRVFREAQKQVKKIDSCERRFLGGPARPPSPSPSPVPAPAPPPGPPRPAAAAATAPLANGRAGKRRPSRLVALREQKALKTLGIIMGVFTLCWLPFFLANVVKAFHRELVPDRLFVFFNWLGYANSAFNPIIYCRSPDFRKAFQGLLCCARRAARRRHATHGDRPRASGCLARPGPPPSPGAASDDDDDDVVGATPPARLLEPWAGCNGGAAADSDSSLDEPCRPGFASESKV
Sequence of 5-hydroxytryptamine receptor 1B (P28564 whole entry): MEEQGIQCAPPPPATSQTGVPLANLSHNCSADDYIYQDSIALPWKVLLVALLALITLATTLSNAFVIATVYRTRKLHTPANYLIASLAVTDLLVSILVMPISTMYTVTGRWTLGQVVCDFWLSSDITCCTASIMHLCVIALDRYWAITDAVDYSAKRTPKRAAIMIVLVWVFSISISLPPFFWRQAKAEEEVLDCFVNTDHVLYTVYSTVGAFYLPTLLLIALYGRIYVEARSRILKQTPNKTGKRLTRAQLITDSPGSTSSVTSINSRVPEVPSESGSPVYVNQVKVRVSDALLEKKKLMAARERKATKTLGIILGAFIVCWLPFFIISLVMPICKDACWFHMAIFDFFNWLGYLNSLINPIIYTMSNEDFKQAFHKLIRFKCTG

Take `Nn1c(CCCCN2CCN(c3ccc4ccccc4n3)CC2)nc2c(c1=O)CCCC2`: the concentration at 2 h in data set [1] came out at 66.5 nM. For the same compound, in data set [2], the Kp at 2 h was found to be 2.56. Also, the concentration at 4 h in data set [3] was found to be 16.8 nM. In addition, the partition ratio (Kp) at 4 h in [4] was 4.4. For the same compound, the concentration at 8 h in data set [5] amounted to 56.4 nM. In [6], the partition ratio (Kp) at 8 h amounted to 6.54. In addition, the outcome in [7] was Active. The IC50 in data set [8] was over 100 nM; in data set [9], 100 nM; in data set [10], over 1000 nM; in [12], over 1000 nM; in data set [13], over 1 ×10⁻⁶ mol/L; in [14], over 1000 nM. The IC50 in data set [15] was over 1000 nM; in data set [16], 1000 nM; in [17], over 1000 nM; in data set [18] it was over 1000 nM; in data set [19], over 1000 nM; in data set [20], over 1000 nM. In addition, the IC50 is over 1.36 nM in [21], over 1000 nM in [22], over 1000 nM in data set [23] and over 8.93 nM in data set [24]. For the same compound, the inhibition result in data set [11] is “inactive”.
